Results as given in article PMC6334763 (Archives of biochemistry and biophysics, 2018).
Read-outs that look alike come from different tables or passages of the source. Values belong to the molecule of their own block, whether it stands above or below them.

Columns and labels:
Bm-iAANAT3 [1] = target: T1, Bm-iAANAT3 (Bombyx mori, UniProt D7EZJ9); test: Steady-state kinetic characterization with Ellman's reagent; type: biochemical; conditions: for kcat: 300 mM Tris pH 8.0
Bm-iAANAT3 [2] = target: T1, Bm-iAANAT3; test: Activity-based substrate screening; type: biochemical; conditions: rate of CoA-SH release above enzyme-independent acyl-CoA hydrolysis
Procedure, shortened: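 Enzyme: Bm-iAANAT3 expressed from pET28a in E. coli BL-21(DE3), induced with 1.0 mM IPTG for 4 h at 37°C, and Ni-chelate purified. Acetyl-CoA or oleoyl-CoA at 500 μM was tested separately against pooled amines, each at 20 mM or 60 mM, in 300 mM Tris pH 8.0 with 150 μM DTNB. Initial rates came from CoA release at 412 nm (ε₄₁₂ = 13,600 M⁻¹ cm⁻¹), minus background thioester hydrolysis.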

Bm-iAANAT3 [3] = target: T1, Bm-iAANAT3; test: Dead-end and product inhibition analysis; type: biochemical; conditions: for inhibition pattern vs. acetyl-CoA: acetyl-CoA varied, tryptamine fixed; for inhibition pattern vs. tryptamine: tryptamine varied, acetyl-CoA fixed
Procedure, shortened: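 Same Ni-purified Bm-iAANAT3. Initial velocities were measured at several fixed inhibitor levels: oleoyl-CoA at 0, 250 and 500 nM; tyrosol at 0, 150 and 300 μM. In one series, tryptamine was held at 100 μM while acetyl-CoA was varied at 10, 25, 50 and 100 μM. In the other, acetyl-CoA was held at 100 μM while tryptamine was varied at 50, 100, 150 and 300 μM.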

Bm-iAANAT3 [4] = target: T1, Bm-iAANAT3; conditions: cited from earlier work
[5] = target: T2, E27A mutant of Bm-iAANAT3 (Bombyx mori, UniProt D7EZJ9, E27A); test: Steady-state kinetic constants of the E27A mutant; type: biochemical; conditions: E27A mutant compared with wild-type Bm-iAANAT3
T2 sequence (D7EZJ9 1-213 E27A): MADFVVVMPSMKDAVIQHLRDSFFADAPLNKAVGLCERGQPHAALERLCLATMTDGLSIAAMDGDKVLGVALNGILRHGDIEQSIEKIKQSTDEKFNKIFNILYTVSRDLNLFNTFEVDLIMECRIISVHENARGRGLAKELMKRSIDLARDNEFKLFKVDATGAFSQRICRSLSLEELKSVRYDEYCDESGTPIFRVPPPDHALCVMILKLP

[6] = substrate: NCCc1c[nH]c2ccccc12; test: Steady-state kinetic constants of the E27A mutant; type: biochemical, Bombyx mori; conditions: other: E27A mutant; named substrate varied; pH 8.0
[7] = substrate: CC(=O)SCCNC(=O)CCNC(=O)[C@H](O)C(C)(C)COP(=O)(O)OP(=O)(O)OC[C@H]1O[C@@H](n2cnc3c(N)ncnc32)[C@H](O)[C@@H]1OP(=O)(O)O; test: Steady-state kinetic constants of the E27A mutant; type: biochemical, Bombyx mori; conditions: other: E27A mutant; named substrate varied; pH 8.0
[8] = acyl-CoA substrate varied, 8.0 mM tryptamine, 22°C
[9] = binding to free Bm-iAANAT3, ITC and/or NMR
[10] = amine substrate varied, 500 μM acetyl-CoA, 22°C
[11] = amine substrate varied, 500 μM acetyl-CoA, 22°C, 300 mM Tris pH 8.0, 150 μM DTNB

kcat (Bm-iAANAT3 [1]; [8]): 0.05 ± 0.004 s⁻¹
Molecule: CCCCCCCCCC(=O)SCCNC(=O)CCNC(=O)[C@H](O)C(C)(C)COP(=O)(O)OP(=O)(O)OC[C@H]1O[C@@H](n2cnc3c(N)ncnc32)[C@H](O)[C@@H]1OP(=O)(O)O [decanoyl-CoA]

kcat (Bm-iAANAT3 [1]; [8]): 0.36 ± 0.005 s⁻¹
Molecule: CCCCCCCC(=O)SCCNC(=O)CCNC(=O)[C@H](O)C(C)(C)COP(=O)(O)OP(=O)(O)OC[C@H]1O[C@@H](n2cnc3c(N)ncnc32)[C@H](O)[C@@H]1OP(=O)(O)O [octanoyl-CoA]

substrate activity as acyl-CoA donor (Bm-iAANAT3 [2]): no initial velocity increase | inhibition pattern vs. acetyl-CoA (Bm-iAANAT3 [3]): competitive | Ki (Bm-iAANAT3 [3]; read-out: Ki,s, competitive vs. acetyl-CoA (varied), tryptamine fixed at 100 μM): 0.22 ± 0.02 µM | inhibition pattern vs. tryptamine (Bm-iAANAT3 [3]): noncompetitive
Molecule: CCCCCCCC/C=C\CCCCCCCC(=O)SCCNC(=O)CCNC(=O)[C@H](O)C(C)(C)COP(=O)(O)OP(=O)(O)OC[C@H]1O[C@@H](n2cnc3c(N)ncnc32)[C@H](O)[C@@H]1OP(=O)(O)O [oleoyl-CoA]

Molecule: CC(C)(COP(=O)(O)OP(=O)(O)OC[C@H]1O[C@@H](n2cnc3c(N)ncnc32)[C@H](O)[C@@H]1OP(=O)(O)O)[C@@H](O)C(=O)NCCC(=O)NCCS [CoA-SH]
Kd (Bm-iAANAT3 [4]; [9]): 30 ± 1 µM

kcat (Bm-iAANAT3 [1]; [8]): 64 ± 0.7 s⁻¹
Molecule: CC(=O)SCCNC(=O)CCNC(=O)[C@H](O)C(C)(C)COP(=O)(O)OP(=O)(O)OC[C@H]1O[C@@H](n2cnc3c(N)ncnc32)[C@H](O)[C@@H]1OP(=O)(O)O [acetyl-CoA]
Kd (Bm-iAANAT3 [4]; [9]): 0.7 µM

kcat (Bm-iAANAT3 [1]; [8]): 1.3 ± 0.01 s⁻¹
Molecule: CCCCCC(=O)SCCNC(=O)CCNC(=O)C(O)C(C)(C)COP(=O)(O)OP(=O)(O)OC[C@H]1O[C@@H](n2cnc3c(N)ncnc32)[C@H](O)[C@@H]1OP(=O)(O)O (stereo partly shown) [hexanoyl-CoA]

kcat (Bm-iAANAT3 [1]; [10]): 55 ± 1.1 s⁻¹ | Km (Bm-iAANAT3 [1]; [11]): 0.33 ± 0.023 mM
Molecule: NCCc1ccc(O)c(O)c1 [Dopamine]

kcat (Bm-iAANAT3 [1]; [10]): 5.3 ± 0.07 s⁻¹ | Km (Bm-iAANAT3 [1]; [11]): 0.14 ± 0.0086 mM
Molecule: NC[C@H](O)c1ccc(O)c(O)c1 [Norepinephrine]

kcat (Bm-iAANAT3 [1]; [10]): 33 ± 0.68 s⁻¹ | Km (Bm-iAANAT3 [1]; [11]): 1.7 ± 0.098 mM | Km (Bm-iAANAT3 [1]; amine substrate, as given in the text in mM, 500 μM acetyl-CoA): 1.7 ± 0.1 mM
Molecule: NCCc1c[nH]cn1 [Histamine]

substrate activity as acyl-CoA donor (Bm-iAANAT3 [2]): is a substrate | kcat (Bm-iAANAT3 [1]; [8]): 13 ± 1.5 s⁻¹ | fold lower (kcat/Km) than (kcat/Km) of decanoyl-CoA (Bm-iAANAT3 [1]; acyl-CoA substrates, 8.0 mM tryptamine): ~ 6 fold
Molecule: CC(C)(COP(=O)(O)OP(=O)(O)OC[C@H]1O[C@@H](n2cnc3c(N)ncnc32)[C@H](O)[C@@H]1OP(=O)(O)O)[C@@H](O)C(=O)NCCC(=O)NCCSC(=O)CC(=O)O [malonyl-CoA]

Molecule: OCCc1c[nH]c2ccccc12 [tryptophol]
Kd (Bm-iAANAT3 [4]; [9]): 230 ± 12 µM | Kd (Bm-iAANAT3 [4]; in the presence of acetyl-CoA): 50 ± 2 µM

kcat (Bm-iAANAT3 [1]; [10]): 27 ± 0.6 s⁻¹ | Km (Bm-iAANAT3 [1]; [11]): 0.063 ± 0.0067 mM
Molecule: NCCc1ccc(O)cc1 [Tyramine]

Ki (Bm-iAANAT3 [3]; Ki,i, uncompetitive vs. acetyl-CoA (varied), tryptamine fixed at 100 μM): 230 ± 10 µM | Ki (Bm-iAANAT3 [3]; Ki,s, competitive vs. tryptamine (varied), acetyl-CoA fixed at 100 μM): 90 ± 10 µM | inhibition pattern vs. acetyl-CoA (Bm-iAANAT3 [3]): uncompetitive | inhibition pattern vs. tryptamine (Bm-iAANAT3 [3]): competitive
Molecule: OCCc1ccc(O)cc1 [tyrosol]

Molecule: CC(=O)NCCc1c[nH]c2ccccc12 [N-acetyltryptamine]
effect of added CoA-SH on binding (Bm-iAANAT3 [4]; addition of CoA-SH): not affected | effect of added acetyl-CoA on binding (Bm-iAANAT3 [4]; addition of acetyl-CoA): eliminated | Kd (Bm-iAANAT3 [4]; [9]): 12 ± 3 µM | inhibition pattern vs. acetyl-CoA (Bm-iAANAT3 [3]): competitive | inhibition pattern vs. tryptamine (Bm-iAANAT3 [3]): noncompetitive

Molecule: NCCc1c[nH]c2ccccc12 [Tryptamine]
Kd (Bm-iAANAT3 [4]; [9]): 220 ± 8 µM | fold increase in Km, E27A mutant vs wild-type [5]: 100 fold

Molecule: CCCC(=O)SCCNC(=O)CCNC(=O)[C@H](O)C(C)(C)COP(=O)(O)OP(=O)(O)OC[C@H]1O[C@@H](n2cnc3c(N)ncnc32)[C@H](O)[C@@H]1OP(=O)(O)O [Butyryl, buytryl-CoA]
kcat (Bm-iAANAT3 [1]; [8]): 4.0 ± 0.04 s⁻¹

B1: E27A mutant of Bm-iAANAT3 (Bombyx mori; E27A) (protein)
chain: T2 sequence (D7EZJ9 1-213 E27A)
Km [6]: 9400 ± 990 µM | kcat [6]: 8.0 ± 0.3 × 10 s^−1 | Km [7]: 20 ± 2.2 µM | kcat [7]: 4.0 ± 0.09 × 10^−2 s^−1
